# Test results reported in ChEMBL document CHEMBL2390933, “A class of pyrrole derivatives endowed with analgesic/anti-inflammatory activity” (Bioorg Med Chem, 2013).
# Columns and labels:
# [1] = target: Prostaglandin G/H synthase 1 (Homo sapiens, UniProt P23219); assay type: tissue-based, Blood
# [2] = species: Homo sapiens; experiment: Selectivity ratio of IC50 for platelet COX1 in human whole blood to IC50 for monocyte COX2 in human whole blood; assay type: tissue-based
# [3] = tested on: Mus musculus; experiment: Analgesic activity in Swiss albino mouse inflammatory pain model assessed as inhibition of acetic acid-induced writhing at 20 mg/kg, po administered 30 mins prior to acetic acid challenge relative to vehicle-treated control; assay type: functional
# Outline: (§1)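 Male Swiss albino mice (23–25 g), standard diet, water ad libitum, 23 ± 1 °C, 12 h light/dark cycle, randomised into groups. Compound or vehicle (suspended in 1% carboxymethylcellulose) given orally 30 min before ip 0.6% acetic acid. Writhes counted starting 5 min after injection. Reported as writhe count and % reduction versus vehicle-treated mice. Mean of 10 mice per group.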
# [4] = target: T1, Prostaglandin G/H synthase 2 (Mus musculus, UniProt Q05769); experiment: Inhibition of COX2 in mouse J774 cells assessed as inhibition of LPS-induced PGE2 production by radioimmunoassay; assay type: cell-based
# T1 sequence (Q05769 whole entry): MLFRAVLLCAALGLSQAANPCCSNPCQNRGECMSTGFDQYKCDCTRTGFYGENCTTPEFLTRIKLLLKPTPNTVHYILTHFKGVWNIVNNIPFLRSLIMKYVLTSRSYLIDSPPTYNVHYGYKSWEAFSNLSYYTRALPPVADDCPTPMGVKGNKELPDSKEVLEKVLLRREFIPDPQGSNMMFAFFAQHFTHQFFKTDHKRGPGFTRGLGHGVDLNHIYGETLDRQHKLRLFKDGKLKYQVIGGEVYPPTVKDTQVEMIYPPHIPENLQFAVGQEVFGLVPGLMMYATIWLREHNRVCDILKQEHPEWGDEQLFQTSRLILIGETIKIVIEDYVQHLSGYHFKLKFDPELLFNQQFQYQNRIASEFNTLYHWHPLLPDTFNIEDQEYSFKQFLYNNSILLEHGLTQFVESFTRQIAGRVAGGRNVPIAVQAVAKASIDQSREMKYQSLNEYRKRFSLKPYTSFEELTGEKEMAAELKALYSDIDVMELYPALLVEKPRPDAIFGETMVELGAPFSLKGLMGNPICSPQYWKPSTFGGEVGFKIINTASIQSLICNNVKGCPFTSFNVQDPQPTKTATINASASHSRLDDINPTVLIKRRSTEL
# [5] = target: T2, Prostaglandin G/H synthase 1 (Mus musculus, UniProt P22437); experiment: Inhibition of COX1 in mouse J774 cells using arachidonic acid as substrate assessed as inhibition of PGE2 production incubated for 15 mins prior to substrate addition measured after 30 mins by radioimmunoassay; assay type: cell-based
# T2 sequence (P22437 whole entry): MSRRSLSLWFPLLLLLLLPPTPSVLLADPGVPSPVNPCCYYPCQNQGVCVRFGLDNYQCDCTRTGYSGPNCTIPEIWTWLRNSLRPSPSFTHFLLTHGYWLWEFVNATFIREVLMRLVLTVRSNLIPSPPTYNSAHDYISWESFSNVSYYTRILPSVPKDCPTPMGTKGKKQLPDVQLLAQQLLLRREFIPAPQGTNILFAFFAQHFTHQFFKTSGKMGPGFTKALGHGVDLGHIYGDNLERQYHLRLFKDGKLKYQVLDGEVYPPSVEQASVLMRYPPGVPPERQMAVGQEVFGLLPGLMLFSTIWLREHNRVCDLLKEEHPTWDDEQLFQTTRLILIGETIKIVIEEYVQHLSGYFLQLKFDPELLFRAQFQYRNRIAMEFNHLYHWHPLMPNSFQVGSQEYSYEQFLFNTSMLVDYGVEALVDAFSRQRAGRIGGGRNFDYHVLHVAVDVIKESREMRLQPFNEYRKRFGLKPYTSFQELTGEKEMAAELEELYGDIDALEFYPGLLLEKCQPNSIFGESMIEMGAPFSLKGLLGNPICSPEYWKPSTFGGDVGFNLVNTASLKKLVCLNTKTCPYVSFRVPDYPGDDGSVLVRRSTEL
# Outline: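 J774 cells allowed to adhere 2 h at 37 °C, 5% CO2; medium swapped for FBS-free medium just before use. Pre-treatment with compounds (0.01–10 µM) for 15 min, then 30 min at 37 °C with 15 µM arachidonic acid to activate constitutive COX-1. Supernatant PGE2 by RIA; triplicate wells, mean of three experiments as % inhibition vs control; IC50 from sigmoidal variable-slope fit.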
# [6] = tested on: Mus musculus; experiment: Analgesic activity in Swiss albino mouse inflammatory pain model assessed as inhibition of acetic acid-induced writhing at 10 mg/kg, po administered 30 mins prior to acetic acid challenge relative to vehicle-treated control; assay type: functional
# Outline: as §1
# [7] = target: T3, Prostaglandin G/H synthase 2 (Homo sapiens, UniProt P35354); parameters: species or system Blood
# T3 sequence (P35354 whole entry): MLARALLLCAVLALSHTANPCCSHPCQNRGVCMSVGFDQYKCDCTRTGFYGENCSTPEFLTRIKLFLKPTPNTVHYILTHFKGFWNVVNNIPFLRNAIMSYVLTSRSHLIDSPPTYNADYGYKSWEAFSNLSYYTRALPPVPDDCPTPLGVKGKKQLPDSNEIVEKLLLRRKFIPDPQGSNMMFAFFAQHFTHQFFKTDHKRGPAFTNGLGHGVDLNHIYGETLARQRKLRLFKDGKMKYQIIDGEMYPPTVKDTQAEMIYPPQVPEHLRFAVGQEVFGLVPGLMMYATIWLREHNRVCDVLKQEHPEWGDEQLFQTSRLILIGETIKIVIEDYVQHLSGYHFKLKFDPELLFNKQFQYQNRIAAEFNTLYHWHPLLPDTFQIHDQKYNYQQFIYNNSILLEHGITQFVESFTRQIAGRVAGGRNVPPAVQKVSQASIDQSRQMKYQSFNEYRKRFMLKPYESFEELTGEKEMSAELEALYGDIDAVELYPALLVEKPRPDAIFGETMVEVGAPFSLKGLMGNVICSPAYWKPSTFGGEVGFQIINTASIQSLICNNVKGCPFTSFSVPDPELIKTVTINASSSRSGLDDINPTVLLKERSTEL
# [8] = tested on: Mus musculus; experiment: Analgesic activity in Swiss albino mouse inflammatory pain model assessed as inhibition of acetic acid-induced writhing at 5 mg/kg, po administered 30 mins prior to acetic acid challenge relative to vehicle-treated control; assay type: functional
# Outline: as §1
# [9] = tested on: J774; experiment: Selectivity index, ratio of IC50 for COX1 in mouse J774 cells to IC50 for COX2 in mouse J774 cells; assay type: cell-based
# [10] = tested on: Mus musculus; experiment: Analgesic activity in Swiss albino mouse inflammatory pain model assessed as inhibition of acetic acid-induced writhing at 40 mg/kg, po administered 30 mins prior to acetic acid challenge relative to vehicle-treated control; assay type: functional
# Outline: as §1
# [11] = target: T4, Prostaglandin G/H synthase 2 (Mus musculus) (UniProt Q05769); experiment: Ratio of celecoxib IC50 to compound IC50 for COX2 in mouse J774 cells; assay type: cell-based
# T4 sequence (whole entry): T1 sequence (Q05769 whole entry)
# Outline: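 The COX-2 IC50 was measured in J774 cells stimulated 24 h with E. coli LPS (10 µg/mL) with or without compound (0.01–10 µM). Supernatant PGE2 by RIA; triplicate wells, mean of three experiments; IC50 from a sigmoidal variable-slope fit. Celecoxib served as the reference for the index.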
# [12] = tested on: Mus musculus; experiment: Analgesic activity in Swiss albino mouse inflammatory pain model assessed as inhibition of acetic acid-induced writhing at 1 mg/kg, po administered 30 mins prior to acetic acid challenge relative to vehicle-treated control; assay type: functional
# Outline: as §1
# Sequence of Prostaglandin G/H synthase 1 (Homo sapiens, UniProt P23219) (P23219 whole entry): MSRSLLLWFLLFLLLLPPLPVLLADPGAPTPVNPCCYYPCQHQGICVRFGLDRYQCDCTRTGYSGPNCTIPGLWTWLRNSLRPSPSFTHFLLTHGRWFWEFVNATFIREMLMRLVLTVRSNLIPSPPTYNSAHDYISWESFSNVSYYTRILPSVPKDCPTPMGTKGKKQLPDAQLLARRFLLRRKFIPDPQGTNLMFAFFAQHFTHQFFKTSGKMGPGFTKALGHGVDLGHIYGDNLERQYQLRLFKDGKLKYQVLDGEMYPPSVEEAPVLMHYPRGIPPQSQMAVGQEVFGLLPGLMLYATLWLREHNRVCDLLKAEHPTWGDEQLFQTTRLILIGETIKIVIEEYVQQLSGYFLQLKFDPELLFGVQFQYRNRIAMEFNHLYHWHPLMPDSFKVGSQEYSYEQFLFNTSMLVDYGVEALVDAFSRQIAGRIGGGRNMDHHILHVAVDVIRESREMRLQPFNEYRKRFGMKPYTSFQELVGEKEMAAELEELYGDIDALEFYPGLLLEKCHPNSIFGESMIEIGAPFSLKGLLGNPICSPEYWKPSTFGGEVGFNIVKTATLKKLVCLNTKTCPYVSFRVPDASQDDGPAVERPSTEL
SMILES,IC50 [1] [µM],Ratio IC50 [2],inhibition in vivo at 20 mg/kg [3] [%],IC50 [4] [nM],IC50 [5] [µM],inhibition in vivo at 10 mg/kg [6] [%],IC50 [7] [µM],inhibition in vivo at 5 mg/kg [8] [%],Ratio IC50 [9],inhibition in vivo at 40 mg/kg [10] [%],Ratio IC50 [11],inhibition in vivo at 1 mg/kg [12] [%]
Cc1c(/C=N\O)cc(-c2ccc(S(C)(=O)=O)cc2)n1-c1ccc(F)c(F)c1,161,9.3,27,160,> 10,19,17.3,10,> 62.5,–,–,–
Cc1c(C#N)cc(-c2ccc(S(C)(=O)=O)cc2)n1-c1ccc(F)c(F)c1,–,–,38,2.2,> 10,19,–,8,> 454,57,36,–
Cc1c(C#N)cc(-c2ccc(S(C)(=O)=O)cc2)n1-c1ccc(F)cc1,–,–,33,–,> 10,36,–,5,–,45,–,–
Cc1c(/C=N\O)cc(-c2ccc(S(C)(=O)=O)cc2)n1-c1ccccc1,–,–,53,190,> 10,27,–,13,> 52.6,57,–,–
Cc1c(C=O)cc(-c2ccc(S(C)(=O)=O)cc2)n1-c1cccc(F)c1,–,–,44,9.5,> 10,39,–,–,> 1050,–,8,–
Cc1c(/C=N\O)cc(-c2ccc(S(C)(=O)=O)cc2)n1-c1cccc(F)c1,–,–,42,440,> 10,32,–,–,> 22.7,45,–,–
Cc1c(C=O)cc(-c2ccc(S(C)(=O)=O)cc2)n1-c1ccc(F)cc1,–,–,30,–,> 10,–,–,5,–,31,–,–
Cc1ccc(-c2cc(C(F)(F)F)nn2-c2ccc(S(N)(=O)=O)cc2)cc1 [CELECOXIB],–,–,58,–,–,57,–,50,–,69,–,42
Cc1c(C#N)cc(-c2ccc(S(C)(=O)=O)cc2)n1-c1ccccc1,–,–,42,360,> 10,28,–,–,> 27.8,59,–,–
Cc1c(C=O)cc(-c2ccc(S(C)(=O)=O)cc2)n1-c1ccc(F)c(F)c1,71.4,4.8,52,70,> 10,53,14.8,50,> 143,60,–,36
Cc1c(/C=N\O)cc(-c2ccc(S(C)(=O)=O)cc2)n1-c1ccc(F)cc1,–,–,41,360,> 10,36,–,2,> 27.8,47,–,–
Cc1c(C=O)cc(-c2ccc(S(C)(=O)=O)cc2)n1-c1ccccc1,–,–,32,34,> 10,23,–,–,> 294,30,–,–
Cc1c(C#N)cc(-c2ccc(S(C)(=O)=O)cc2)n1-c1cccc(F)c1,50.5,38.8,33,13,> 10,28,1.3,21,> 769,38,–,–
